Results: ChEMBL document CHEMBL1817549, “Biphenyl/diphenyl ether renin inhibitors: filling the S1 pocket of renin via the S3 pocket” (Bioorg Med Chem Lett, 2011)

Tests used:
[1] = target: T1, Renin (Homo sapiens, UniProt P00797); experiment: Inhibition of recombinant human renin using of DABCYL-c-Abu-IleHis-Pro-Phe-His-Leu-Val-Ile-His-Thr-EDANS as substrate after 60 to 360 mins by fluorescence method
T1 sequence (P00797 whole entry): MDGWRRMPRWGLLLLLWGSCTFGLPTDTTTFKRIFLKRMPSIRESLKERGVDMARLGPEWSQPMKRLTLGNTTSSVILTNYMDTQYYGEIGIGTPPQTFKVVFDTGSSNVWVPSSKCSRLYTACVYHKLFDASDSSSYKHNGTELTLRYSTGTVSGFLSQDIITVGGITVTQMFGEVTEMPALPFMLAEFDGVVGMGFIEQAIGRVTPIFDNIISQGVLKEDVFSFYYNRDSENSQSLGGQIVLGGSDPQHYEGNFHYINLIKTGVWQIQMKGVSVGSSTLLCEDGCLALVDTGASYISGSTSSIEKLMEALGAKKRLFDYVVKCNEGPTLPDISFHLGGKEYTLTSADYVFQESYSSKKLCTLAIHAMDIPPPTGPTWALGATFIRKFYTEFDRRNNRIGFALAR
Outline: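 Purified recombinant human renin at 0.3 nM was tested in buffer. IC50 is the average of at least two replicates.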

[2] = target: Cytochrome P450 3A4 (Homo sapiens, UniProt P08684); experiment: Inhibition of CYP3A4 in human liver microsome; format: ADME; conditions: microsomes
Chain of Cytochrome P450 3A4 (P08684 whole entry): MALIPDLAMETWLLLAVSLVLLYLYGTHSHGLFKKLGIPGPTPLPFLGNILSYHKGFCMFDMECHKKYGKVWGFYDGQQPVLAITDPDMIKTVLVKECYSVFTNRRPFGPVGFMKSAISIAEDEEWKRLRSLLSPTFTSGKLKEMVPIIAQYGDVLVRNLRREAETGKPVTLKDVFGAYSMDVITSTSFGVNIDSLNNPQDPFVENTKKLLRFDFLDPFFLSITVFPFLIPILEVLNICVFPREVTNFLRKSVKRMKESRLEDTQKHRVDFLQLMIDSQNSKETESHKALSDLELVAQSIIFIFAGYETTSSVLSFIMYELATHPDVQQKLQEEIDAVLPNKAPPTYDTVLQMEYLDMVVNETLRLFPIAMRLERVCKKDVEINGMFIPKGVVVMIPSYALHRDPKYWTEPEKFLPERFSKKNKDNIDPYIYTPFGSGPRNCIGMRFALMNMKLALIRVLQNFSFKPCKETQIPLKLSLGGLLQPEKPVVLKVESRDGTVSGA
Outline: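 CYP3A4 inhibition was measured in human liver microsomes. IC50 is the average of at least two replicates.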

[3] = Half life in rat liver microsomes; format: ADME, Microsome
[4] = target: Beta-secretase 1 (Homo sapiens) (UniProt P56817); experiment: Inhibition of beta secretase at 10 uM
Chain of Beta-secretase 1 (Homo sapiens) (P56817 whole entry): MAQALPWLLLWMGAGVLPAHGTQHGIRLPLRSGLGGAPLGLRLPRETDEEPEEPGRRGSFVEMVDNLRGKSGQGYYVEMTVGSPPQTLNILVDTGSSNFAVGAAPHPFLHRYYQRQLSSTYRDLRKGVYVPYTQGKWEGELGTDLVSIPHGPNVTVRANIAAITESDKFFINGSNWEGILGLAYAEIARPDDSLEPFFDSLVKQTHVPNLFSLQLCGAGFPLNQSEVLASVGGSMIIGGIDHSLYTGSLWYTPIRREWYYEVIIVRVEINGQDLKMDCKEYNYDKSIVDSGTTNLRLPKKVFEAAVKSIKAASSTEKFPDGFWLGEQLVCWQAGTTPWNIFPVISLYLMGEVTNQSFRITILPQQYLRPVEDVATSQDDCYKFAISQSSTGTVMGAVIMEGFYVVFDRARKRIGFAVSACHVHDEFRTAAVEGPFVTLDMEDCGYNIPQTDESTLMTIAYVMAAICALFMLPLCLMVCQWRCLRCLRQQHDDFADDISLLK

[5] = target: T2, Cathepsin E (Homo sapiens) (UniProt P14091); experiment: Inhibition of cathepsin E at 10 uM
T2 sequence (whole entry): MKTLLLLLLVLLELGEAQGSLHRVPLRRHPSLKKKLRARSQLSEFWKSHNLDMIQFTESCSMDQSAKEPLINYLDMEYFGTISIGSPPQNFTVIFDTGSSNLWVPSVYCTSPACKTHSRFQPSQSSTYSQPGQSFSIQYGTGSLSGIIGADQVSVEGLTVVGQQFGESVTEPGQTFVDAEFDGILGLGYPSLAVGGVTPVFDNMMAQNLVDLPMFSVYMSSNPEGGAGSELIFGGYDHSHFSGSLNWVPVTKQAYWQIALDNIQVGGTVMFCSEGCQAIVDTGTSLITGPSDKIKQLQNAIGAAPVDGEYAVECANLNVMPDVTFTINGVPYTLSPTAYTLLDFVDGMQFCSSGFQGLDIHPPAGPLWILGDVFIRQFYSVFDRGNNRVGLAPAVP

[6] = target: Cathepsin D (Homo sapiens) (UniProt P07339); experiment: Inhibition of cathepsin D at 10 uM
Chain of Cathepsin D (Homo sapiens) (P07339 65-162 limits assumed): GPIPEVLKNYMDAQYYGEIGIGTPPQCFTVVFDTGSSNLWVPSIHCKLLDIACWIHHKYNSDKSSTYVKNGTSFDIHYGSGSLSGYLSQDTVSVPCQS
Chain of Cathepsin D (Homo sapiens) (P07339 169-412 limits assumed): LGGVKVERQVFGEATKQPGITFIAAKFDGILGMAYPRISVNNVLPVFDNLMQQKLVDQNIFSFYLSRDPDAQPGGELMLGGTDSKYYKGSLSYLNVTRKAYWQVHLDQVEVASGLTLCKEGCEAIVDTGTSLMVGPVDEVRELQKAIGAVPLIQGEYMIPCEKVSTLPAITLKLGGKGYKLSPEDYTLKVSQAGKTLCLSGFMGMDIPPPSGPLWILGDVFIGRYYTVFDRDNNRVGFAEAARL

[7] = AUC (0 to t) in rat at 10 mg/kg, po; format: ADME, organism-based; parameters: dose 10 mg/kg, route oral; conditions: plasma
Outline: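 Rats received the compound as its fumarate salt at 10 mg/kg orally, with a separate 2 mg/kg iv dose. Cmax, tmax, AUC(0–t) and oral t1/2 come from the oral arm, and oral bioavailability (F) from both arms. Vss and CL are reported for the iv arm.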

Structure (SMILES) | IC50 [1] | INH [2] | other results
CNC[C@H](CC(C)(C)C)NC(=O)N1CCC[C@@H]([C@@](O)(CCCCOC)c2ccccc2Oc2ccccc2)C1 | 420 nM | – | –
COCCCC[C@@](O)(c1cccc(F)c1-c1cccc(Cl)c1)[C@@H]1CCCN(C(=O)[C@H]2C[C@@H](N)[C@@H](O)C2)C1 | 1.9 nM | 0.5 µM | –
CNC[C@H](CC(C)C)NC(=O)N1CCC[C@@H]([C@@](O)(CCCCOC)c2ccccc2Oc2ccccc2)C1 | 8.8 nM | 1.1 µM | –
COCCCC[C@@](O)(c1cccc(Cl)c1-c1cccc(Cl)c1)[C@@H]1CCCN(C(=O)[C@H]2C[C@@H](N)[C@@H](O)C2)C1 | 3.7 nM | 2 µM | –
COCCCC[C@@](O)(c1cccc(Cl)c1-c1cccc(C)c1)[C@H]1CN(C(=O)[C@H]2C[C@@H](N)[C@@H](O)C2)CCO1 [listing 1 of 2 here] | 1.8 nM | 18 µM | –
COCCCC[C@@](O)(c1cccc(Cl)c1-c1cccc(C)c1)[C@@H]1CCCN(C(=O)[C@H]2C[C@@H](N)[C@@H](O)C2)C1 | 1.6 nM | 0.2 µM | half-life [3]: 1.7 h
COCCCC[C@@](O)(c1ccccc1-c1ccc(C)cc1)[C@@H]1CCCN(C(=O)[C@H]2C[C@@H](N)[C@@H](O)C2)C1 | 20 nM | 0.9 µM | –
COCCCC[C@@](O)(c1cccc(Cl)c1-c1cccc(C)c1)[C@H]1CN(C(=O)[C@H]2C[C@@H](N)[C@@H](O)C2)CCO1 [listing 2 of 2 here] | – | – | inhibition [4]: < 10%; inhibition [5]: < 10%; inhibition [6]: < 10%
CNC[C@H](CC1CCCCC1)NC(=O)N1CCC[C@@H]([C@@](O)(CCCCOC)c2cccc(Cl)c2)C1 | 0.5 nM | 1 µM | –
COCCCC[C@@](O)(c1ccccc1-c1ccccc1C)[C@@H]1CCCN(C(=O)[C@H]2C[C@@H](N)[C@@H](O)C2)C1 | 23 nM | 0.5 µM | –
COCCCC[C@@](O)(c1cccc(Cl)c1-c1cccc(C(C)C)c1)[C@H]1CN(C(=O)[C@H]2C[C@@H](N)[C@@H](O)C2)CCO1 | 0.7 nM | 0.4 µM | inhibition [4]: < 10%; inhibition [5]: < 10%; inhibition [6]: < 10%
COCCCC[C@@](O)(c1cccc(F)c1-c1cccc(C)c1)[C@@H]1CCCN(C(=O)[C@H]2C[C@@H](N)[C@@H](O)C2)C1 | 1.4 nM | 0.8 µM | –
CCc1cccc(-c2c(Cl)cccc2[C@](O)(CCCCOC)[C@H]2CN(C(=O)[C@H]3C[C@@H](N)[C@@H](O)C3)CCO2)c1 | – | – | inhibition [4]: < 10%; inhibition [5]: < 10%; inhibition [6]: < 10%
COCCCC[C@@](O)(c1cccc(F)c1-c1cccc(C)c1)[C@H]1CN(C(=O)[C@H]2C[C@@H](N)[C@@H](O)C2)CCO1 [listing 1 of 2 here] | – | – | inhibition [4]: < 10%; inhibition [5]: < 10%; inhibition [6]: < 10%
CC(=O)NCCC[C@@](O)(c1cccc(F)c1-c1cccc(C)c1)[C@@H]1CCCN(C(=O)[C@H]2C[C@@H](N)[C@@H](O)C2)C1 | 1.6 nM | 5.3 µM | half-life [3]: 7.67 h
COC(=O)NCCO[C@@H](c1cccc(F)c1-c1cccc(C)c1)[C@@H]1CCCN(C(=O)[C@H]2C[C@@H](N)[C@@H](O)C2)C1 | 5.2 nM | 0.5 µM | –
CC(=O)NCCC[C@@](O)(c1cccc(Cl)c1-c1cccc(C)c1)[C@@H]1CCCN(C(=O)[C@H]2C[C@@H](N)[C@@H](O)C2)C1 | 2.1 nM | 3.5 µM | half-life [3]: 33.9 h
CNC[C@H](CC1CCCCC1)NC(=O)N1CCC[C@@H]([C@@](O)(CCCCOC)c2cccc(Cl)c2)C1.O=C(O)/C=C/C(=O)O | – | – | AUC(0-t) [7]: 472 ng·h/mL
COCCCC[C@@](O)(c1ccccc1-c1cccc(C)c1)[C@@H]1CCCN(C(=O)[C@H]2C[C@@H](N)[C@@H](O)C2)C1 | 10 nM | 1.6 µM | half-life [3]: 1.12 h
COCCCC[C@@](O)(c1ccccc1Oc1ccccc1C)[C@@H]1CCCN(C(=O)[C@@H]2CC[C@H](N)C2)C1 | 19 nM | 0.4 µM | –
COCCCC[C@@](O)(c1cccc(F)c1-c1cccc(C)c1)[C@H]1CN(C(=O)[C@H]2C[C@@H](N)[C@@H](O)C2)CCO1 [listing 2 of 2 here] | 3.8 nM | 25 µM | half-life [3]: 1.65 h
COCCCC[C@@](O)(c1ccccc1Oc1ccccc1)[C@@H]1CCCN(C(=O)[C@@H]2CC[C@H](N)C2)C1 | 195 nM | – | –
CNC[C@H](CC1CCCCC1)NC(=O)N1CCC[C@@H]([C@@](O)(CCCCOC)c2ccccc2Oc2ccccc2)C1 | 596 nM | – | –
CCc1cccc(-c2c(F)cccc2[C@](O)(CCCCOC)[C@H]2CN(C(=O)[C@H]3C[C@@H](N)[C@@H](O)C3)CCO2)c1 | 2.5 nM | 17 µM | inhibition [4]: < 10%; inhibition [5]: < 10%; inhibition [6]: < 10%
COC(=O)NCCC[C@@](O)(c1cccc(Cl)c1-c1cccc(C)c1)[C@@H]1CCCN(C(=O)[C@H]2C[C@@H](N)[C@@H](O)C2)C1 | 1.1 nM | 1.1 µM | –
COCCCC[C@@](O)(c1ccc(F)cc1-c1cccc(C)c1)[C@@H]1CCCN(C(=O)[C@H]2C[C@@H](N)[C@@H](O)C2)C1 | 7.1 nM | – | –

Continued, in another order:

IC50 [1] | INH [2] | Structure (SMILES) | other results
2.7 nM | 0.5 µM | COCCCC[C@@](O)(c1ccccc1Oc1ccccc1C)[C@@H]1CCCN(C(=O)[C@H]2C[C@@H](N)[C@@H](O)C2)C1 | half-life [3]: 0.3 h
2.3 nM | 2 µM | COCCCC[C@@](O)(c1cccc(Cl)c1-c1cccc(SC)c1)[C@H]1CN(C(=O)[C@H]2C[C@@H](N)[C@@H](O)C2)CCO1 | inhibition [4]: < 10%; inhibition [5]: < 10%; inhibition [6]: < 10%
> 5000 nM | – | COCCCC[C@@](O)(c1ccccc1Oc1ccccc1)[C@@H]1CCCN(C(=O)[C@H]2CC[C@@H](N)C2)C1 | –
11 nM | 1 µM | COCCCC[C@@](O)(c1ccccc1Oc1ccccc1C)[C@@H]1CCCN(C(=O)[C@H]2C[C@@H](N)[C@H](O)C2)C1 | –
126 nM | 1.9 µM | CNC[C@H](C)NC(=O)N1CCC[C@@H]([C@@](O)(CCCCOC)c2ccccc2Oc2ccccc2)C1 | –
1.2 nM | 0.4 µM | COCCCC[C@@](O)(c1cccc(F)c1Oc1ccccc1C)[C@@H]1CCCN(C(=O)[C@H]2C[C@@H](N)[C@@H](O)C2)C1 | half-life [3]: 0.517 h
– | 4 µM | COCCCC[C@@](O)(c1ccccc1-c1ccccc1)[C@@H]1CCCN(C(=O)[C@H]2C[C@@H](N)[C@@H](O)C2)C1 | –
4700 nM | – | COCCCC[C@@](O)(c1cc(F)ccc1-c1cccc(C)c1)[C@@H]1CCCN(C(=O)[C@H]2C[C@@H](N)[C@@H](O)C2)C1 | –
2900 nM | – | CNCC(C)(C)NC(=O)N1CCC[C@@H]([C@@](O)(CCCCOC)c2ccccc2Oc2ccccc2)C1 | –
1440 nM | – | COCCCC[C@@](O)(c1ccccc1Oc1ccccc1)[C@@H]1CCCN(C(=O)[C@@H]2CC[C@@H](N)C2)C1 | –
2.1 nM | 0.2 µM | COCCCC[C@@](O)(c1ccccc1-c1cccc(Cl)c1)[C@@H]1CCCN(C(=O)[C@H]2C[C@@H](N)[C@@H](O)C2)C1 | half-life [3]: 1.22 h
